Calls of active or inactive are those of the source. No cut-off for these calls is given here.
How the values were obtained:
Rattus norvegicus [1] = assay: Hypotensive activity in anaesthetized albino rat assessed as change in systolic arterial blood pressure at 5 mg/kg, ip up to 60 mins; format: functional, organism-based; design: dose 5 mg/kg
In short: (§1)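 Male adult albino rats (groups of 6) anaesthetised with urethane 1.75–2.0 g/Kg i.p. Test agent given i.p. at 5 mg/Kg, dissolved in tween 80 and diluted 1:3 with distilled water. A solvent-treated group served as control. Arterial pressure was recorded via a cannula and pressure transducer on a chart oscillograph at 5, 15, 30 and 60 min. Statistics by one-way ANOVA or unpaired t test.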

Rattus norvegicus [2] = assay: Hypotensive activity in anaesthetized albino rat assessed as change in diastolic arterial blood pressure at 5 mg/kg, ip up to 60 mins; format: functional, organism-based; design: dose 5 mg/kg; in short: as §1
Rattus norvegicus [3] = assay: Hypotensive activity in anaesthetized albino rat assessed as change in diastolic arterial blood pressure at 5 mg/kg, ip after 30 mins relative to control; conditions: route intraperitoneal
Rattus norvegicus [4] = assay: Hypotensive activity in anaesthetized albino rat assessed as reduction of adrenaline-induced increase in diastolic arterial blood pressure at 3 ug/kg, iv administered 30 mins before adrenaline challenge measured after 30 mins relative to control; format: functional; design: scale not given: the % may be the effect or the level left
In short: (§2)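 Anaesthetised male albino rats (urethane 1.75–2.0 g/Kg i.p.; n=6 per group). Adrenaline (3/Kg i.v.) pressor response was recorded alone, 30 min before i.p. injection of the test agent (5 mg/Kg in tween 80/water). The adrenaline challenge was repeated 30 min and 1 h after dosing. Systolic and diastolic pressure were recorded via a cannulated artery and transducer.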

Rattus norvegicus [5] = assay: Hypotensive activity in anaesthetized albino rat assessed as change in systolic arterial blood pressure at 5 mg/kg, ip after 15 mins relative to control; conditions: route intraperitoneal
Rattus norvegicus [6] = assay: Hypotensive activity in anaesthetized albino rat assessed as change in diastolic arterial blood pressure at 60 mg/kg, ip after 5 mins relative to control; format: functional; conditions: route intraperitoneal
Rattus norvegicus [7] = assay: Toxicity in anaesthetized albino rat assessed as change in heart rate at 15 mg/kg, ip after 5 mins relative to control; format: organism-based; design: dose 15 mg/kg, route intraperitoneal; conditions: in vivo
Rattus norvegicus [8] = assay: Toxicity in anaesthetized albino rat assessed as change in heart rate at 5 mg/kg, ip after 5 mins relative to control; format: organism-based; design: dose 5 mg/kg, route intraperitoneal; conditions: in vivo
In short: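 Urethane-anaesthetised (1.75–2.0 g/Kg i.p.) male albino rats, 6 per group, received 5 mg/Kg i.p. in tween 80/distilled water (1:3); solvent-treated controls. Heart rate was taken from a lead II ECG at 5 min after injection (also 15, 30, 60 min). Analysed by ANOVA or unpaired t test.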

Rattus norvegicus [9] = assay: Toxicity in anaesthetized albino rat assessed as change in heart rate at 30 mg/kg, ip after 5 mins relative to control; format: organism-based; design: dose 30 mg/kg, route intraperitoneal; conditions: in vivo
Rattus norvegicus [10] = assay: Hypotensive activity in anaesthetized albino rat assessed as reduction of adrenaline-induced increase in systolic arterial blood pressure at […], iv administered 30 mins before adrenaline challenge measured after 30 mins relative to control; format: functional; design: scale not given: the % may be the effect or the level left; in short: as §2
Rattus norvegicus [11] = assay: Hypotensive activity in anaesthetized albino rat assessed as reduction of adrenaline-induced increase in systolic arterial blood pressure at 3 ug/kg, iv administered 30 mins before adrenaline challenge measured after 1 hr relative to control; format: functional; design: scale not given: the % may be the effect or the level left; in short: as §2
Rattus norvegicus [12] = assay: Hypotensive activity in anaesthetized albino rat assessed as reduction of adrenaline-induced increase in diastolic arterial blood pressure at 3 ug/kg, iv administered 30 mins before adrenaline challenge measured after 1 hr relative to control; format: functional; design: scale not given: the % may be the effect or the level left; in short: as §2
Rattus norvegicus [13] = assay: Hypotensive activity in anaesthetized albino rat assessed as change in diastolic arterial blood pressure at 5 mg/kg, ip after 5 mins relative to control; format: functional; conditions: route intraperitoneal; in short: as §1
Rattus norvegicus [14] = assay: Hypotensive activity in anaesthetized albino rat assessed as change in systolic arterial blood pressure at 5 mg/kg, ip after 60 mins relative to control; conditions: route intraperitoneal
Rattus norvegicus [15] = assay: Hypotensive activity in anaesthetized albino rat assessed as change in diastolic arterial blood pressure at 5 mg/kg, ip after 15 mins relative to control; conditions: route intraperitoneal
Rattus norvegicus [16] = assay: Toxicity in anaesthetized albino rat assessed as change in heart rate at 60 mg/kg, ip after 5 mins relative to control; format: organism-based; design: dose 60 mg/kg, route intraperitoneal; conditions: in vivo
Rattus norvegicus [17] = assay: Hypotensive activity in anaesthetized albino rat assessed as change in systolic arterial blood pressure at 5 mg/kg, ip after 5 mins relative to control; format: functional; conditions: route intraperitoneal; in short: as §1
Rattus norvegicus [18] = assay: Hypotensive activity in anaesthetized albino rat assessed as change in systolic arterial blood pressure at 15 mg/kg, ip; format: functional, organism-based; design: dose 15 mg/kg; conditions: TDE = time-dependent effect
Rattus norvegicus [19] = assay: Hypotensive activity in anaesthetized albino rat assessed as change in diastolic arterial blood pressure at 5 mg/kg, ip; conditions: TDE = time-dependent effect

Structure (SMILES)	Activity (Rattus norvegicus [1])	Activity (Rattus norvegicus [2])	Activity (Rattus norvegicus [3])	Activity (Rattus norvegicus [4])	Activity (Rattus norvegicus [5])	Activity (Rattus norvegicus [6])	Activity (Rattus norvegicus [7])	Activity (Rattus norvegicus [8])	Activity (Rattus norvegicus [9])	Activity (Rattus norvegicus [10])	Activity (Rattus norvegicus [11])	Activity (Rattus norvegicus [12])	Activity (Rattus norvegicus [13])	Activity (Rattus norvegicus [14])	Activity (Rattus norvegicus [15])	Activity (Rattus norvegicus [16])	Activity (Rattus norvegicus [17])	also measured
CCOC(=O)COc1ccc(N2CC3=C(CC(C)(C)CC3=O)N(c3ccc(Cl)cc3)C2)cc1	inactive	inactive																
CC1(C)CC(=O)C2=C(C1)N(c1ccc(Cl)cc1)CN(c1ccc(OCC(=O)N/N=C/c3ccccc3Cl)cc1)C2	inactive	inactive																
COc1cc2nc(N3CCN(C(=O)c4ccco4)CC3)nc(N)c2cc1OC [PRAZOSIN]			-27.7%	-8%	-29.2%	-38.8%	26%	30%	16%	-11%	0%	0%	-22.22%	-33.3%	-22.22%	-5.1%	-20.8%	
CC1(C)CC(=O)C2=C(C1)N(c1ccc(Cl)cc1)CN(c1ccc(OCC(=O)N/N=C/c3cccc(Br)c3)cc1)C2	inactive	inactive																
CC1(C)CC(=O)C2=C(C1)N(c1ccc(Cl)cc1)CN(c1ccc(OCC(=O)N/N=C/c3ccc(Br)cc3)cc1)C2	inactive	inactive																
COc1cccc(/C=N/NC(=O)COc2ccc(N3CC4=C(CC(C)(C)CC4=O)N(c4ccc(Cl)cc4)C3)cc2)c1	inactive	inactive																
COc1ccc(/C=N/NC(=O)COc2ccc(N3CC4=C(CC(C)(C)CC4=O)N(c4ccc(Cl)cc4)C3)cc2)cc1	inactive	inactive																
CC1(C)CC(=O)C2=C(C1)N(c1ccc(Cl)cc1)CN(c1ccc(OCC(=O)N/N=C/c3ccc(Cl)cc3)cc1)C2	inactive	inactive																
CC1(C)CC(=O)C2=C(C1)N(c1ccc(Cl)cc1)CN(c1ccc(Cl)cc1)C2			28%		23%	28%	0%	0%	6%				18.2%	32.4%	25%	6%	17.8%	Activity (Rattus norvegicus [18]): tde; Activity (Rattus norvegicus [19]): tde
CC1(C)CC(=O)C2=C(C1)N(c1ccc(Cl)cc1)CN(c1ccc(OCC(=O)NN)cc1)C2	inactive	inactive																
CC1(C)CC(=O)C2=C(C1)N(c1ccc(Cl)cc1)CN(c1ccccc1F)C2	inactive	inactive																
CC1(C)CC(=O)C2=C(C1)N(c1ccc(Cl)cc1)CN(c1ccc(OCC(=O)N/N=C/c3ccc(Cl)cc3Cl)cc1)C2	inactive	inactive																
CC1(C)CC(=O)C2=C(C1)N(c1ccc(Cl)cc1)CN(c1ccc(Br)cc1)C2	inactive	inactive																
Cc1ccc(/C=N/NC(=O)COc2ccc(N3CC4=C(CC(C)(C)CC4=O)N(c4ccc(Cl)cc4)C3)cc2)cc1			-29.16%	-19%	-21.4%	-37.5%	-5%	-2%	-6.3%	-11%	-22%	-28.5%	-25%	-39.3%	-25%	-6.3%	-17.8%	
CC1(C)CC(=O)C2=C(C1)N(c1ccc(Cl)cc1)CN(c1ccccc1)C2			-7.7%	-9%	0%	-7.7%	0%	0%	6.25%	-7%	0%	0%	0%	-6%	0%	12%	0%	Activity (Rattus norvegicus [18]): tde; Activity (Rattus norvegicus [19]): tde
CC1(C)CC(=O)C2=C(C1)N(c1ccc(Cl)cc1)CN(c1ccc(F)cc1)C2	inactive	inactive																
CC1(C)CC(=O)C2=C(C1)N(c1ccc(Cl)cc1)CN(c1ccc(OCC(=O)N/N=C/c3ccc([N+](=O)[O-])cc3)cc1)C2			-31.25%	-9%	-17%	-31.25%	-2.1%	0%	-2.1%	-10%	-5%	-9%	-12.5%	-26.5%	-25%	-6.2%	-13%	
CC1(C)CC(=O)C2=C(C1)N(c1ccc(Cl)cc1)CN(c1ccc(OCC(=O)N/N=C/c3cccc([N+](=O)[O-])c3)cc1)C2	inactive	inactive																
CC1(C)CC(=O)C2=C(C1)N(c1ccc(Cl)cc1)CN(c1ccc(O)cc1)C2			0%	10%	0%	-5%	0%	0%	0%	17%	17%	16%	0%	-3%	0%		0%	
CC1(C)CC(=O)C2=C(C1)N(c1ccc(Cl)cc1)CN(c1ccc(OCC(=O)N/N=C/c3ccccc3)cc1)C2			-15%	-6%	-13%	-20%	-4%	0%	0%	-7%	-7%	-7%	-10%	-13%	-10%	0%	-19%	

From ChEMBL document CHEMBL1287656, “New octahydroquinazoline derivatives: synthesis and hypotensive activity” (Eur J Med Chem, 2010)
